# Legend:
# Staphylococcus aureus [1] = assay: Antibacterial activity against methicillin-resistant Staphylococcus aureus by agar dilution method; format: functional
# How it was run: (§1)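 MIC by CLSI agar dilution on Mueller-Hinton agar for S. aureus (MSSA, MRSA) and Enterococcus faecium (VRE).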
# Staphylococcus aureus [2] = assay: Antibacterial activity against methicillin-susceptible Staphylococcus aureus by agar dilution method; format: functional; how it was run: as §1
# Enterococcus = assay: Antibacterial activity against vancomycin-resistant Enterococcus by agar dilution method; format: functional; how it was run: as §1
# Haemophilus influenzae = assay: Antibacterial activity against Haemophilus influenzae by agar dilution method; format: functional
# How it was run: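 CLSI agar dilution; Haemophilus test medium used for H. influenzae; read-out MIC.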
# Staphylococcus aureus [3] = assay: Antibacterial activity against methicillin-susceptible Staphylococcus aureus Smith infected po dosed ICR mouse assessed as protection against mouse mortality administered 1 hr after infection measured up to 7 days; format: functional
# How it was run: (§2)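 Male outbred ICR mice (4-week-old, 18-20 g) infected intraperitoneally with S. aureus Smith, 2.9 × 10⁷ CFU/mouse in 5% mucin. Compounds given orally or intravenously 1 h after infection, eight mice per group. Mortality followed for 7 days. ED50 taken as the dose protecting 50% of infected mice from death.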
# [4] = Aqueous solubility of compound in distilled water; format: physicochemical
# How it was run: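 Water added stepwise with repeated vortexing until solution turned transparent; solubility = amount dissolved divided by total distilled water volume in the final clear solution; triplicate, averaged.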
# [5] = Chemical stability of compound in distilled water assessed as compound remaining at 100 ug/ml after 8 hrs; format: physicochemical
# [6] = Chemical stability of compound in distilled water assessed as compound remaining at pH 3 at 100 ug/ml after 8 hrs; format: physicochemical; conditions: buffer, pH 3, 8 h
# [7] = Chemical stability of compound in distilled water assessed as compound remaining at pH 5 at 100 ug/ml after 8 hrs; format: physicochemical; conditions: buffer, pH 5, 8 h
# [8] = Chemical stability of compound in distilled water assessed as compound remaining at pH 7 at 100 ug/ml after 8 hrs; format: physicochemical; conditions: buffer, pH 7, 8 h
# Streptococcus pneumoniae = assay: Antibacterial activity against penicillin-resistant Streptococcus pneumoniae by agar dilution method; format: functional
# Staphylococcus aureus [9] = assay: Antibacterial activity against methicillin-resistant Staphylococcus aureus Smith infected iv dosed ICR mouse assessed as protection against mouse mortality administered 1 hr after infection measured up to 7 days; format: functional; how it was run: as §2
# Staphylococcus aureus [10] = assay: Antibacterial activity against methicillin-resistant Staphylococcus aureus Smith infected po dosed ICR mouse assessed as protection against mouse mortality administered 1 hr after infection measured up to 7 days; format: functional; how it was run: as §2
# Staphylococcus aureus [11] = assay: Antibacterial activity against methicillin-sensitive Staphylococcus aureus Smith infected iv dosed ICR mouse assessed as protection against mouse mortality administered 1 hr after infection measured up to 7 days; format: functional; how it was run: as §2
# Staphylococcus aureus [12] = assay: Antibacterial activity against methicillin-sensitive Staphylococcus aureus Smith infected po dosed ICR mouse assessed as protection against mouse mortality administered 1 hr after infection measured up to 7 days; format: functional; how it was run: as §2
# [13] = Half life in ICR mouse at 10 mg/kg, iv by LC/MS/MS analysis; format: ADME, organism-based; parameters: dose 10 mg/kg, route intravenous; conditions: in vivo
# How it was run: (§3)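 Single 10 mg/kg dose given orally by feeding tube or iv via tail vein to male ICR mice (4-week-old, 18-20 g). Plasma acidified with 1 N HCl, stored at -70 °C, analysed by LC/MS/MS. Parameters from mean plasma concentrations. For prodrug dosing, values are based on the active parent detected.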
# [14] = AUC in ICR mouse at 10 mg/kg, iv by LC/MS/MS analysis; format: ADME, organism-based; parameters: dose 10 mg/kg, route intravenous; conditions: plasma; how it was run: as §3
# [15] = Clearance in ICR mouse at 10 mg/kg, iv by LC/MS/MS analysis; format: ADME, organism-based; parameters: dose 10 mg/kg, route intravenous; conditions: in vivo; how it was run: as §3
# [16] = Volume of distribution at steady state in ICR mouse at 10 mg/kg, iv by LC/MS/MS analysis; format: ADME, organism-based; parameters: dose 10 mg/kg, route intravenous; conditions: in vivo, read-out: Vdss; how it was run: as §3
# [17] = Half life in ICR mouse at 10 mg/kg, po by LC/MS/MS analysis; format: ADME, organism-based; parameters: dose 10 mg/kg, route oral; conditions: in vivo; how it was run: as §3
# [18] = AUC in ICR mouse at 10 mg/kg, po by LC/MS/MS analysis; format: ADME, organism-based; parameters: dose 10 mg/kg, route oral; conditions: plasma; how it was run: as §3
# [19] = Tmax in ICR mouse at 10 mg/kg, po by LC/MS/MS analysis; format: ADME, organism-based; parameters: dose 10 mg/kg, route oral; conditions: in vivo; how it was run: as §3
# [20] = Cmax in ICR mouse at 10 mg/kg, po by LC/MS/MS analysis; format: ADME, organism-based; parameters: dose 10 mg/kg, route oral; conditions: in vivo; how it was run: as §3
# [21] = Oral bioavailability in ICR mouse at 10 mg/kg by LC/MS/MS analysis; format: ADME, organism-based; conditions: in vivo; how it was run: as §3
Compound,MIC (Staphylococcus aureus [1]),MIC (Staphylococcus aureus [2]),MIC (Enterococcus),MIC (Haemophilus influenzae),ED50 (Staphylococcus aureus [3]),Stability [5],Stability [6],Stability [7],Stability [8],further results
Cc1nnc(-c2ccc(-c3ccc(N4C[C@H](CO)OC4=O)cc3F)cn2)o1,0.5 µg/mL,0.5 µg/mL,0.5 µg/mL,4 µg/mL,4.2 mg/kg,–,–,–,–,–
Cn1nnc(-c2ccc(-c3ccc(N4C[C@H](COc5ccon5)OC4=O)cc3F)cn2)n1,0.5 µg/mL,0.5 µg/mL,0.25 µg/mL,–,> 30 mg/kg,–,–,–,–,–
Cn1nnc(-c2ccc(-c3ccc(N4C[C@H](CF)OC4=O)cc3F)cn2)n1,1 µg/mL,1 µg/mL,1 µg/mL,64 µg/mL,–,–,–,–,–,–
COC[C@H]1CN(c2ccc(-c3ccc(-c4nnn(C)n4)nc3)c(F)c2)C(=O)O1,2 µg/mL,2 µg/mL,2 µg/mL,–,–,–,–,–,–,–
CNC[C@H]1CN(c2ccc(-c3ccc(-c4nnn(C)n4)nc3)c(F)c2)C(=O)O1,4 µg/mL,4 µg/mL,4 µg/mL,–,–,–,–,–,–,–
Cn1nnc(-c2ccc(-c3ccc(N4C[C@H](Cn5cncn5)OC4=O)cc3F)cn2)n1,2 µg/mL,2 µg/mL,1 µg/mL,–,> 30 mg/kg,–,–,–,–,–
Cn1nnc(-c2ccc(-c3ccc(N4C[C@H](Cn5nccn5)OC4=O)cc3F)cn2)n1,16 µg/mL,16 µg/mL,16 µg/mL,–,–,–,–,–,–,–
Cn1nnc(-c2ccc(-c3ccc(N4C[C@H](Cn5ccnn5)OC4=O)cc3F)cn2)n1,0.25 µg/mL,0.25 µg/mL,0.125 µg/mL,2 µg/mL,5.74 mg/kg,–,–,–,–,–
COCC(=O)NC[C@H]1CN(c2ccc(-c3ccc(-c4nnn(C)n4)nc3)c(F)c2)C(=O)O1,1 µg/mL,1 µg/mL,0.5 µg/mL,16 µg/mL,20.5 mg/kg,–,–,–,–,–
Cn1nnc(-c2ccc(-c3ccc(N4C[C@H](CNC(=O)c5ccco5)OC4=O)cc3F)cn2)n1,1 µg/mL,1 µg/mL,0.5 µg/mL,16 µg/mL,> 30 mg/kg,–,–,–,–,–
Cn1nnc(-c2ccc(-c3ccc(N4C[C@H](CNC(=O)c5cccs5)OC4=O)cc3F)cn2)n1,0.5 µg/mL,0.5 µg/mL,0.5 µg/mL,–,> 30 mg/kg,–,–,–,–,–
Cn1nnc(-c2ccc(-c3ccc(N4C[C@H](CNC(=O)CO)OC4=O)cc3F)cn2)n1,1 µg/mL,1 µg/mL,0.25 µg/mL,–,> 30 mg/kg,–,–,–,–,–
Cc1nnc(-c2ccc(-c3ccc(N4C[C@H](COc5ccon5)OC4=O)cc3F)cn2)o1,1 µg/mL,1 µg/mL,0.5 µg/mL,> 16 µg/mL,6.5 mg/kg,–,–,–,–,–
Cc1nnc(-c2ccc(-c3ccc(N4C[C@H](Cn5ccnn5)OC4=O)cc3F)cn2)o1,0.25 µg/mL,0.25 µg/mL,0.125 µg/mL,2 µg/mL,> 30 mg/kg,–,–,–,–,–
Cn1nnc(-c2ccc(-c3ccc(N4C[C@H](COC(=O)[C@@H]5CCCN5)OC4=O)cc3F)cn2)n1.O=C(O)C(F)(F)F,–,–,–,–,–,76.4%,81.9%,65.2%,0.2%,solubility [4]: < 1.6 mg/mL
C[C@H](N)C(=O)OC[C@H]1CN(c2ccc(-c3ccc(-c4nnn(C)n4)nc3)c(F)c2)C(=O)O1.O=C(O)C(F)(F)F,–,–,–,–,–,90.7%,97%,87.8%,6.3%,solubility [4]: > 50 mg/mL
C[C@H](N)C(=O)OC[C@H]1CN(c2ccc(-c3ccc(-c4nnn(C)n4)nc3)c(F)c2)C(=O)O1.Cl,–,–,–,–,–,92.3%,98%,88.1%,7.5%,solubility [4]: > 50 mg/mL
Cn1nnc(-c2ccc(-c3ccc(N4C[C@H](COC(=O)CCN)OC4=O)cc3F)cn2)n1.O=C(O)C(F)(F)F,–,–,–,–,–,96.9%,99.6%,99.5%,94.9%,solubility [4]: 2.6 mg/mL
Cl.Cn1nnc(-c2ccc(-c3ccc(N4C[C@H](COC(=O)CCN)OC4=O)cc3F)cn2)n1,–,–,–,–,–,99.9%,99.9%,94.9%,50.5%,solubility [4]: 20.4 mg/mL
Cn1nnc(-c2ccc(-c3ccc(N4C[C@H](COC(=O)CN)OC4=O)cc3F)cn2)n1.O=C(O)C(F)(F)F,–,–,–,–,–,79.5%,86.6%,92.7%,8.1%,solubility [4]: 28 mg/mL
Cl.Cn1nnc(-c2ccc(-c3ccc(N4C[C@H](COC(=O)CN)OC4=O)cc3F)cn2)n1,–,–,–,–,–,85.7%,95.1%,93.3%,11.6%,–
CC(C)[C@H](N)C(=O)OC[C@H]1CN(c2ccc(-c3ccc(-c4nnn(C)n4)nc3)c(F)c2)C(=O)O1.O=C(O)C(F)(F)F,–,–,–,–,–,99.4%,99.9%,97.3%,51.2%,solubility [4]: 4.7 mg/mL
CC(C)[C@H](N)C(=O)OC[C@H]1CN(c2ccc(-c3ccc(-c4nnn(C)n4)nc3)c(F)c2)C(=O)O1.Cl,–,–,–,–,–,99.9%,99.9%,97.7%,60.9%,–
CC(=O)NC[C@H]1CN(c2ccc(-c3ccc(-c4nnnn4C)nc3)c(F)c2)C(=O)O1,0.78 µg/mL,0.78 µg/mL,0.125 µg/mL,–,–,–,–,–,–,MIC (Streptococcus pneumoniae): 0.39 µg/mL
"CN(C)CC1CN(c2ccc(-c3ccc(-c4nnn(C)n4)nc3)c(F)c2)C(=O)O1 (single isomer, unassigned)",8 µg/mL,4 µg/mL,–,–,–,–,–,–,–,–
CC(=O)NC[C@H]1CN(c2ccc(N3CCOCC3)c(F)c2)C(=O)O1 [LINEZOLID],–,–,1 µg/mL,8 µg/mL,9.4 mg/kg,–,–,–,–,ED50 (Staphylococcus aureus [9]): 12.9 mg/kg; ED50 (Staphylococcus aureus [10]): 15.6 mg/kg; ED50 (Staphylococcus aureus [11]): 29.1 mg/kg; ED50 (Staphylococcus aureus [12]): 21.4 mg/kg
Cn1nnc(-c2ccc(-c3ccc(N4C[C@H](CO)OC4=O)cc3F)cn2)n1 [TEDIZOLID],0.5 µg/mL,0.5 µg/mL,0.125 µg/mL,4 µg/mL,8.8 mg/kg,–,–,–,–,half-life [13]: 209 min; AUC [14]: 103 µg·h/mL; clearance [15]: 1.61 mL/min/kg; Vd [16]: 0.512 L/kg; half-life [17]: 187 min; AUC [18]: 49800 ng·h/mL; Tmax [19]: 2 h; Cmax [20]: 4620 ng/mL; bioavailability [21]: 48.5%

# — ChEMBL document CHEMBL1759832, “Discovery of torezolid as a novel 5-hydroxymethyl-oxazolidinone antibacterial agent” (Eur J Med Chem, 2011)
